# Assay results from different studies.
# Compare with care: the assays were run in different laboratories.
# OPRD1: Delta-type opioid receptor (OPRD1, Homo sapiens, UniProt P41143)
# gag-pol reverse transcriptase: Gag-Pol polyprotein, reverse transcriptase (gag-pol, Human immunodeficiency virus 1, UniProt P03366)
# gyrA: DNA gyrase subunit A (gyrA, Escherichia coli K-12, UniProt P0AES4)
# HTR3A: 5-hydroxytryptamine receptor 3A (HTR3A, Homo sapiens, UniProt P46098)
Compound,target,assay,measurement,result
CNc1nc(C#Cc2ccc(Cl)s2)nc2c1ncn2[C@H]1[C@H](O)[C@H](O)[C@]2(C(=O)OCCC(C)C)C[C@H]12,OPRD1,"ligand displacement, radioligand",Ki,> 10000 nM
CC1=C(/C=C/C2=CCC[C@@]3(C)[C@H]2CC[C@@H]3[C@@](C)(O)CCCC(C)C)C[C@@H](O)CC1,"Oxysterols receptor LXR-alpha (NR1H3, Homo sapiens, UniProt Q13133)","coactivator recruitment, agonist, TR-FRET",EC50,10 to 100 nM
N#Cc1ccc(Nc2nc(N)cc(Oc3ccc(-c4ccc(C#N)cc4)cc3Cl)n2)cc1,gag-pol reverse transcriptase,"enzyme activity, inhibitor",IC50,30 nM
CC(C)Oc1c(NC(=O)c2ccc(NC(=O)[C@H](CC(N)=O)NC(=O)c3ccc(NC(=O)c4ccc(C5(C(F)(F)F)N=N5)cc4)cc3)cc2)ccc(C(=O)Nc2ccc(C(=O)O)cc2)c1O,gyrA,"enzyme activity, inhibitor",IC50,16000 nM
O[C@@H]1[C@H](O)[C@@H]2C[C@@H]2[C@H]1n1cnc2c(NCC(c3ccccc3)c3ccccc3)nc(C#Cc3ccccc3)nc21,OPRD1,"ligand displacement, radioligand",Ki,> 10000 nM
Cc1cc(C)cc(S(=O)(=O)c2c(C(=O)NCCCNS(=O)(=O)c3cccnc3)[nH]c3ccc(Cl)cc23)c1,gag-pol reverse transcriptase,"enzyme activity, inhibitor, ELISA",IC50,41 nM
CCCCN1CCC(COC(=O)c2ccc(N)c(OCF)c2)CC1,HTR3A,"cell-free assay, radioligand",Ki,> 10000 nM
CCCCC(=O)[C@@]12C[C@@H]1[C@@H](n1ccc3c(NC)nc(C#Cc4ccc(Cl)s4)nc31)[C@H](O)[C@@H]2O,OPRD1,"ligand displacement, radioligand",Ki,> 10000 nM
Cc1ccc(S(=O)(=O)NCCCCNC(=O)c2[nH]c3ccc(Cl)cc3c2S(=O)(=O)c2cc(C)cc(C)c2)cc1,gag-pol reverse transcriptase,"enzyme activity, inhibitor, ELISA",IC50,140 nM
CC(C)Oc1c(-n2cc(-c3ccc(NC(=O)C(CC(N)=O)NC(=O)c4ccc(NC(=O)c5ccc(C#N)cc5)cc4)cc3)nn2)ccc(C(=O)Nc2ccc(C(=O)O)cc2)c1O (centres unmarked),gyrA,"enzyme activity, inhibitor",IC50,1500 nM
Cc1ccc(S(=O)(=O)NCCCCCNC(=O)c2[nH]c3ccc(Cl)cc3c2S(=O)(=O)c2cc(C)cc(C)c2)cc1,gag-pol reverse transcriptase,"enzyme activity, inhibitor, ELISA",IC50,130 nM
CCn1c(-c2nc3ccc(C(=O)N4CCCC(N)C4)cc3n2C)cc2ccccc21 (centres unmarked),HTR3A,"calcium signal, agonist",EC50,> 50100 nM
CC(C)Oc1c(N)ccc(C(=O)Nc2ccc(C(=O)N[C@@H](CC(N)=O)C(=O)Nc3ccc(C(=O)Nc4ccc(C(=O)Nc5ccc(C(=O)O)cc5)c(O)c4OC(C)C)cc3)cc2)c1O,gyrA,"enzyme activity, inhibitor",IC50,50000 nM
Cc1cc(C)cc(S(=O)(=O)c2c(C(=O)NCCCNS(=O)(=O)c3ccccc3F)[nH]c3ccc(Cl)cc23)c1,gag-pol reverse transcriptase,"enzyme activity, inhibitor, ELISA",IC50,76 nM
N#Cc1ccc(Nc2nc(N)cc(Oc3c(F)cc(-c4ccccc4)cc3F)n2)cc1,gag-pol reverse transcriptase,"enzyme activity, inhibitor",IC50,70 nM
CC(C)Oc1c(NC(=O)c2ccc(NC(=O)[C@H](CC(N)=O)NC(=O)c3ccc(NC(=O)c4ccc([N+](=O)[O-])c(OC(C)C)c4O)cc3)cc2)ccc(C(=O)Nc2ccc(C(=O)O)cc2)c1O,gyrA,"enzyme activity, inhibitor",IC50,> 50000 nM
Cc1cc(C)cc(S(=O)(=O)c2c(C(=O)NCCCCCNS(=O)(=O)c3ccc(C#N)cc3)[nH]c3ccc(Cl)cc23)c1,gag-pol reverse transcriptase,"enzyme activity, inhibitor, ELISA",IC50,160 nM
Cc1cc(C#N)ccc1C(=O)Nc1ccc(C(=O)N[C@@H](CC(N)=O)C(=O)Nc2ccc(C(=O)Nc3ccc(C(=O)Nc4ccc(C(=O)O)cc4)c(O)c3OC(C)C)cc2)cc1,gyrA,"enzyme activity, inhibitor",IC50,1700 nM
CNC(=O)[C@@]12C[C@@H]1[C@@H](n1cnc3c(NC)nc(C#Cc4ccc(F)c(F)c4)nc31)[C@H](O)[C@@H]2O,OPRD1,"ligand displacement, radioligand",Ki,> 10000 nM
Cc1cc(C)cc(S(=O)(=O)c2c(C(=O)NCCNS(=O)(=O)c3ccccc3F)[nH]c3ccc(Cl)cc23)c1,gag-pol reverse transcriptase,"enzyme activity, inhibitor, ELISA",IC50,83 nM
O[C@@H]1[C@H](O)[C@@H]2C[C@@H]2[C@H]1n1cnc2c(NCCc3ccccc3)nc(C#Cc3ccccc3)nc21,OPRD1,"ligand displacement, radioligand",Ki,> 10000 nM
Cc1cc(C)cc(S(=O)(=O)c2c(C(=O)NCCCCNS(=O)(=O)c3ccc(F)cc3)[nH]c3ccc(Cl)cc23)c1,gag-pol reverse transcriptase,"enzyme activity, inhibitor, ELISA",IC50,150 nM
CNC(=O)[C@@]12C[C@@H]1[C@@H](n1cnc3c(NC)nc(C#Cc4ccc(Cl)s4)nc31)[C@H](O)[C@@H]2O,OPRD1,"ligand displacement, radioligand",Ki,> 10000 nM
Cc1cc(C)cc(S(=O)(=O)c2c(C(=O)NCCCCCNS(=O)(=O)c3cccnc3)[nH]c3ccc(Cl)cc23)c1,gag-pol reverse transcriptase,"enzyme activity, inhibitor, ELISA",IC50,95 nM
CNC(=O)[C@@]12C[C@@H]1[C@@H](n1cnc3c(NCCCO)nc(C#Cc4ccc(Cl)s4)nc31)[C@H](O)[C@@H]2O,OPRD1,"ligand displacement, radioligand",Ki,> 10000 nM
CC(C)Oc1c(NC(=O)c2ccc(NC(=O)[C@H](CC(N)=O)NC(=O)c3ccc(NC(=O)c4ccccc4)cc3)cc2)ccc(C(=O)Nc2ccc(C(=O)O)cc2)c1O,gyrA,"enzyme activity, inhibitor",IC50,4000 nM
